DAT uptake mod = modulates human dopamine transporter uptake under cocaine; LLC-PK1 hDAT cells, [14C]-dopamine uptake with cocaine IC80; actives deviate in either direction; B-score at 10 µM; 110,000 tested, 1.3% active; AID 449768;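 active = Z score or B-score, a plate-position-corrected score, falls beyond the plate's 99.7% confidence bounds, in either direction; inactive = both scores lie inside the 99.7% bounds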;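 note: scored against the spread of the other compound wells on the same plate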
FAK inh = blocks human focal adhesion kinase activity | biochemical FAK kinase activity assay | inhibition, %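 (tested at 7 µM)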 | 97,000 tested, 0.84% active | Q05397;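 note: 0% = DMSO and 100% = reference compound high control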
Plk1 PBD FP = inhibitors of human Plk1 polo box domain binding | P53350 | Plk1 PBD phosphopeptide binding, fluorescence polarization | inhibition, %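 (tested at about 20 µM)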 | 97,000 tested, 0.13% active | AID 693; in the data active = inhibition above about 34%, passing the limit was not always enough
Target sequence (P53350 whole entry, looked up, the tested form may be a part): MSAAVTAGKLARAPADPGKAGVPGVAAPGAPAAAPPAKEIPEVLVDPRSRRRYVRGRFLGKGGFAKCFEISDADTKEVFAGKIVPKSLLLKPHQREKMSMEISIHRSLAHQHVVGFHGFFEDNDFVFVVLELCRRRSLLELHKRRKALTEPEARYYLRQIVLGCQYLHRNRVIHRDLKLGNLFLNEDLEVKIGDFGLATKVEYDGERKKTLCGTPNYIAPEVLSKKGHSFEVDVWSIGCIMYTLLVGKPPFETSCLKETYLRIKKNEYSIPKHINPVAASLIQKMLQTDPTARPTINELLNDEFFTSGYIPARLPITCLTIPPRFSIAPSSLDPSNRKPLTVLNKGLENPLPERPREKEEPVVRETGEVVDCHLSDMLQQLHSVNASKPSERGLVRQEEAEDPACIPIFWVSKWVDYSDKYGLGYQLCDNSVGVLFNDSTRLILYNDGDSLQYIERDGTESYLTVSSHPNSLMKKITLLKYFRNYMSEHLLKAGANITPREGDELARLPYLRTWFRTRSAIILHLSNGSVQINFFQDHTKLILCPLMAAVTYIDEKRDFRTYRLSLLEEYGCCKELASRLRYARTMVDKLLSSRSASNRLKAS
Rev-RRE block = inhibitors of HIV-1 Rev-RRE RNA interaction. 97,000 tested, 0.79% active. inhibition, % at 8 µM. P05866. AID 704. Rev peptide-RRE RNA binding, FRET;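 active = inhibition above the screen-wide mean plus 3 SD, cut at about 35% in these data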;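 note: 0% = median DMSO wells and 100% = median Neomycin B control wells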
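Material: labelled RRE RNA duplex and labelled Rev peptide / Buffer or medium: HEPES pH 7.5 salt buffer with EDTA / Compound dosing: single point, 8 µM final nominal compound concentration / Benchmarks: DMSO low control, neomycin B high control / Timing: 5 min preincubation and 15 min binding, 25 °C / Technique: FRET fluorescence readout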
PLK1 inh = inhibitors of human PLK1 kinase. inhibition, % at 10 µM. recombinant PLK1 kinase, TR-FRET peptide phosphorylation. 97,000 tested, 0.53% active. AID 619. P53350;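 active = inhibition of 50% or more in the single-concentration screen; inactive = inhibition below 50%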;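 note: 0% = DMSO max control and 100% = H-89 dihydrochloride min control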
EphB4 antag = EphB4-ephrin-B2 interaction antagonism; inhibition, % at 7 µM; AID 720; EphB4 LBD / TNYL-RAW-Alexa532 peptide, fluorescence polarization; 97,000 tested, 0.15% active;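 active = inhibition above the screen-wide mean inhibition plus 3 SD, cut at about 15% in these data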;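 note: 0% = DMSO wells and 100% = excess unlabeled TNYL-RAW peptide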
FAK inh confirm = confirmation of human focal adhesion kinase (FAK) inhibitors. AID 794. FAK kinase biochemical inhibition assay. 750 tested, 28% active. inhibition, % at 7 µM. shares compounds with FAK inh
The depositor's hits bear a star; . = no result given. An excerpt weighted towards active compounds, which were near 3.2% of everything screened. Cut-off read from the data, not from the text of the source, unless noted: active = inhibition above about 19%; inactive = the rest.

SMILES	DAT uptake mod	FAK inh	Plk1 PBD FP	Rev-RRE block	PLK1 inh	EphB4 antag	FAK inh confirm
O=C(NC1CCCCC1)[C@H](CSCc1ccccc1)N1Cc2ccccc2C1=O	-0.72	.	.	.	.	.	.
O=C1C(Cl)=C(N2CCCCC2)C(=O)C(Cl)=C1c1cnc(N2CCCCC2)s1	-0.48	3	-4	23	0	2	.
COc1cccc(NC(=O)Nc2ccc3c(c2)N(C)C(=O)CS3)c1	0.6	3	-21	6	-4	3	.
Cc1ccccc1-c1nnc(NC(=O)CSc2nc3ccccc3s2)s1	-0.032	.	.	.	.	.	.
CCOc1ccc(S(=O)(=O)N(CC(=O)N/N=C/c2ccc(-c3ccc([N+](=O)[O-])cc3)o2)c2ccccc2)cc1	-0.38	45*	1	26	-25	1	21*
CC[C@H](C)[C@@H](C(=O)N1CCNCC1)n1cc([C@@H](N)CO)nn1	-0.48	.	.	.	.	.	.
N#C/C(=C\N1CCOCC1)c1ccccc1	-0.95	0	-15	2	-4	-2	.
Cc1ccc2cc(C#N)c(SCC(=O)N3CCCc4ccccc43)nc2c1C	.	-5	7	11	-4	1	.
COC(=O)c1nn(-c2ccccc2)c(Sc2ccc(C)cc2)c1/C=N/O	-0.5	-1	-5	15	-4	3	.
CCNc1nc(N)c(C(=O)c2ccc(Cl)s2)s1	1.3	19*	-26	-3	68*	-5	4
Oc1ccc(NCc2ccccc2OCc2ccccc2F)cc1	0.24	35*	-7	-2	-4	-2	-1
O=C(CCNS(=O)(=O)c1cccs1)Nc1nccs1	0.6	83*	10	6	19	-2	-1
COc1ccc(S(=O)(=O)n2nc(OC(=O)c3c(-c4ccccc4Cl)noc3C)cc2N)cc1	-1	2	4	5	1	-2	.
CCc1ccc(CNc2ccc(O)cc2)cc1	2.9*	56*	5	-4	-4	5	4
CN1C(=O)/C(=C/c2cn(CC(=O)N3CCCCC3)c3ccccc23)c2ccccc21	3.8*	26*	14	11	-4	9	28*
COCC(=O)Nc1nc2n(n1)C(c1ccccc1Cl)CC(c1ccc(OC)cc1)N2 (stereo unspecified)	0.35	5	14	5	-14	-3	.
COc1cc(C2Nc3ccc4ncccc4c3C3=C2C(=O)CCC3)cc(OC)c1O (stereo unspecified)	-0.19	48*	3	11	-11	4	29*
O=C(N/N=C1/C(=O)c2cccc3cccc1c23)c1ccc(Cl)cc1	-0.27	92*	14	2	-3	25*	87*
CCOC(=O)c1ccc(NC2=CC(=O)C(=O)c3ccccc32)cc1	-0.8	36*	23	-3	-9	-4	35*
O=C(c1cccc(S(=O)(=O)N2CCCC2)c1)N1CCN(c2ccccc2F)CC1	-0.17	35*	-16	9	-10	4	-1
COc1ncccc1-c1nnn(-c2ccccc2)n1	0.26	.	.	.	.	.	.
O=C(Oc1ccc2c(c1)OCO2)c1cc2c(s1)CCC2	1.6	24*	26	-17	-20	-4	3
CC(=O)Nc1ccc(S(=O)(=O)N2CCN(C)CC2)cc1	-1.4	-1	4	8	0	-1	.
COC(=O)c1cc(=O)nc2sc(-c3ccccc3)nn12	-0.92	-1	-6	-3	-19	-6	.
C[C@@H]1NC(=O)c2cc([N+](=O)[O-])cc(I)c2NCCCC[C@@H](C(N)=O)NC(=O)[C@H](CCC(=O)O)NC1=O	-0.42	.	.	.	.	.	.
SMILES	DAT uptake mod	FAK inh	Plk1 PBD FP	Rev-RRE block	PLK1 inh	EphB4 antag	FAK inh confirm
CCC(=O)N1CCN(c2cc(C)ccc2C)CC1	-0.61	-7	19	1	-5	5	.
CC(C)NC(=O)C(=O)NC1CCCCCC1	0.015	2	2	-4	1	-1	.
O=C1CCCC2=C1C(c1ccc(Cl)cc1)C1C(=O)c3ccccc3C1=N2 (stereo unspecified)	2.6*	23*	-10	3	-5	1	6
NS(=O)(=O)c1ccc(NS(=O)(=O)c2ccc(NC(=O)c3ccc(-c4ccccc4)cc3)cc2)cc1	.	30*	-5	-7	-13	9	14
CCc1cc2c(CN3CCN(CCO)CC3)cc(=O)oc2cc1O	1.6	0	21	12	-17	3	.
CN(C)S(=O)(=O)N1CCN(C(=O)c2cccc(Br)c2)CC1	-1.1	-2	-29	2	-8	4	.
CCN(CC)CCC(c1ccc(N(C)C)cc1)c1c(O)cc(OC)cc1OC (stereo unspecified)	-0.58	.	.	.	.	.	.
Cc1ccc2[nH]c3c(NCc4ccco4)ncnc3c2c1	1.6	34*	-25	15	-6	6	21*
COc1ccc(Nc2nc(-c3sc(N)nc3C)cs2)cc1	0.081	-2	3	-1	-5	3	.
CCOC(=O)c1cnc2ccc(C)cc2c1Nc1ccc(N2CCOCC2)cc1	1.4	51*	-13	-4	-12	0	22*
CN(C)C/C=C(/c1ccc(Br)cc1)c1cccnc1	0.28	.	.	.	.	.	.
Cc1nn(C(=O)c2ccco2)c(C)c1CN1C(=O)c2ccccc2C1=O	-1.2	32*	-3	6	-3	8	8
CN(C)S(=O)(=O)c1cccc(-c2nnc(SCc3ccc4c(c3)OCCO4)o2)c1	1.4	.	.	.	.	.	.
O=c1ncc(F)c[nH]1	-0.36	.	.	.	.	.	.
CCN1CCN(c2cc(C)c3cc(NC(=O)c4cncc(Br)c4)ccc3n2)CC1	.	26*	-10	0	-8	2	12
Cc1cc(/C=N/NC(=O)c2cccc([N+](=O)[O-])c2)c(C)n1-c1ccc(Cl)cc1Cl	1.2	20*	-7	0	-13	-2	10
Cc1occc1C(=O)NC1CCCCCC1	0.022	72*	23	8	3	4	2
COc1cccc(C(CC(=O)NCc2ccco2)NS(=O)(=O)c2ccc(C)cc2)c1OC (stereo unspecified)	-0.53	.	.	.	.	.	.
Cc1ccc2c(CC(=O)OCc3cc(=O)n4c(n3)sc3ccccc34)coc2c1	.	23*	-3	-2	-21	6	0
CCOC(=O)c1cnc2cc(Cl)c(OC)cc2c1NCC1CCCO1 (stereo unspecified)	-1.6	20*	-18	1	2	8	6
COc1cccc(C2=CC(=O)CC(C)(C)C2)n1	-1.2	.	.	.	.	.	.
CCOc1cc(CNc2ccc(O)cc2)ccc1OCc1ccc(Cl)cc1Cl	0.07	32*	7	-4	5	8	-1

High-throughput results as filed in PubChem BioAssay.
